# Test results as given in PubChem BioAssay.
# The source made the active and inactive calls.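 Rule for the calls, unless noted: active = NADPH fluorescence slope more negative than the mean of all samples by about 3 SD, 99.7% confidence; inactive = the rest.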
# What was measured:
# [1] = inhibitors of TNFa-induced NFkB p65 translocation, primary screen, imaging, HUVEC, MLSMR starter and 10KST1 sets (AID 438;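 active = inhibition above 20% together with a positive visual image hit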;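 note: compound added about 3h40 before a 20 min TNFalpha stimulation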;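 for inhibition: signal is the nuclear over cytoplasmic p65 intensity ratio per well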); conditions: HUVEC TNFa-induced p65 nuclear translocation; cell count: measured here: nuclei count (cytotoxicity indicator), at 2.08 µM; inhibition: at 2 µM, stronger effect = higher value, 0% TNFa-plus-vehicle, 100% no-TNFa wells
# [2] = reduction of polyQ htt aggregates in cells – imaging, exon1htt(103Q)mCFP cells, high-content imaging, primary screen (AID 483;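 active = visual image review flags a hit and inhibition of aggregation exceeds 20%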;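 note: compound exposure lasted 3 days before fixation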;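 for nuclei count: percent of the per-plate median nuclei count of sample wells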); conditions: exon1htt(103Q)mCFP cell line, aggregate imaging, at 2 µM; inhibition of aggregation: stronger effect = higher value; nuclei count: measured here: cell count, toxicity
# [3] = endothelial E-selectin expression blockers – imaging, HUVEC, immunofluorescence, MLSMR starter and 10KST1 sets, primary screen (AID 487;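 active = visually confirmed hit in the image check and inhibition above 20%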;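 for inhibition: signal is fraction of cell area covered by stained E-selectin grains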;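 for nuclei count: 100% = median nuclei count of all wells on the same plate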); conditions: HUVEC TNFalpha-induced E-selectin immunofluorescence imaging, at 2 µM; inhibition: stronger effect = higher value; nuclei count: measured here: cell number, toxicity
# [4] = molecular target: Voltage-gated potassium channel subunit beta-2 (Rattus norvegicus) (UniProt P62483); experiment: inhibitors of rat Kvbeta2 reductase activity – biochemical, NADPH fluorescence, primary screen (AID 622;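 active = fluorescence slope higher than the sample average by over 3 SD, cut at about -0.22 in these data, passing the limit was not always enough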;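 note: slope of raw intensity against log time taken from 70 to 1610 s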); conditions: recombinant KvBeta, 4-cyanobenzaldehyde reduction, at 10 µM, stronger effect = higher value
# [5] = molecular target: Voltage-gated potassium channel subunit beta-2 (Rattus norvegicus) (UniProt P62483); experiment: enhancers of rat Kvbeta2 NADPH turnover – biochemical, NADPH fluorescence, primary screen (AID 623); conditions: Recombinant KvBeta, NADPH fluorescence decrease slope, 10 min; at 10 µM; stronger effect = lower value;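 note: fluorescence intensity change per second fitted from 20 to 320 s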
# [6] = molecular target: Muscarinic acetylcholine receptor M4 (Homo sapiens) (UniProt P08173); experiment: M4-linked GIRK flux change, two-sided – cell-based, HEK293 M4/GIRK, thallium flux, BTC-AM, M4 allosteric agonist project, primary screen (AID 625;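 active = fluorescence slope after compound addition differing from the mean of all tested samples at 99.7% confidence, mostly higher but some lower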;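 note: thallium influx through GIRK channels coupled to M4 in HEK293 cells with BTC-AM dye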); conditions: at 10 µM, actives lie on both sides
# Summary of the method: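 assay system = HEK293 cells with M4 receptor and GIRK channels | medium = pH 7.3 thallium assay buffer | doses = 10 µM final, single point | timing = cells overnight at 37 °C, BTC-AM loading 1 h, reads 2 min total | signal = BTC-AM fluorescence, 1 Hz kinetic reads | read-out = post-addition slope, 15–24 s, of baseline-normalized fluorescence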
# [7] = blockers of RIG-like receptor reporter activation – cell-based, Sendai virus stimulus, luciferase, 10K MLSCN set, TLR/RLR signaling modifier project, primary screen (AID 602276;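 active = inhibition at or above 50% at 10 µM; inactive = inhibition below 50%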;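 note: firefly luciferase from ISG56 promoter only with Renilla not read in this screen; 0% = Sendai virus plus DMSO and 100% = medium plus DMSO without virus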); conditions: HEK293 RL24 IRF3 luciferase reporter, at 10 µM, stronger effect = higher value
# [8] = TLR3 IRF3 reporter activation blockers – cell-based, poly I:C stimulus, luciferase, 10K MLSCN set, primary screen (AID 602277;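 active = inhibition of the reporter signal at or above 50%; inactive = inhibition below 50%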); conditions: HEK293-TLR3 RL24 IRF3 luciferase reporter, at 10 µM, stronger effect = higher value
# Chain of Muscarinic acetylcholine receptor M4 (Homo sapiens) (P08173 whole entry, looked up): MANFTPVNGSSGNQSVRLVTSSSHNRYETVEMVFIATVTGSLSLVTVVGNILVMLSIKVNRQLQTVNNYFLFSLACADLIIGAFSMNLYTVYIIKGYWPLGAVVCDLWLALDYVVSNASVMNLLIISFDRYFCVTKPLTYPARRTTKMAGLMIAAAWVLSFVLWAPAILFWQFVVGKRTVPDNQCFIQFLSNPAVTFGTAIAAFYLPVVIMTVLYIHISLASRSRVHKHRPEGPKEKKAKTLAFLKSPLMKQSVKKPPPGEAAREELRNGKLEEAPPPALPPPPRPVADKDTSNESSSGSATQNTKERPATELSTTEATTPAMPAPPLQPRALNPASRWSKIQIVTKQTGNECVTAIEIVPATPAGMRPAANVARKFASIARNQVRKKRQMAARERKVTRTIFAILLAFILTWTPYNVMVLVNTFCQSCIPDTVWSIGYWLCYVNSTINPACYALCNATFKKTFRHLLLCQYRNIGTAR
# Chain of Voltage-gated potassium channel subunit beta-2 (Rattus norvegicus) (P62483 whole entry, looked up): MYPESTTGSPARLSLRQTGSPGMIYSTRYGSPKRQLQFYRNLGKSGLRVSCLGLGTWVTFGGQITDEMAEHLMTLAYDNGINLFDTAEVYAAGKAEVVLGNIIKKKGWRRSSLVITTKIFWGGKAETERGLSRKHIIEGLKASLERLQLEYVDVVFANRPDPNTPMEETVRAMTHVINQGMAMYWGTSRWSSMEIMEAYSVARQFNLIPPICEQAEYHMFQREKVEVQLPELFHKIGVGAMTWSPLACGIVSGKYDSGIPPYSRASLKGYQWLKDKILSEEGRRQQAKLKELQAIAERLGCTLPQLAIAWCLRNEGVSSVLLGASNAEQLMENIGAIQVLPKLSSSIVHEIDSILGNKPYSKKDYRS
Structure (SMILES),cell count [1],inhibition [1],inhibition of aggregation [2],nuclei count [2] [%],inhibition [3],nuclei count [3] [%],fluorescence slope [4],NADPH fluorescence slope [5],fluorescence slope [6],inhibition [7],inhibition [8]
CCc1cc2ccc(C)cc2nc1SCC(=O)N1CCN(C(=O)c2ccco2)CC1,431,4.8% (inactive),15.4% (inactive),106,-49.1% (inactive),119,-0.504 (inactive),-0.000145 (inactive),0.00487 (inactive),11.9% (inactive),5.95% (inactive)
O=C1CN(C(=O)CN2CCCC2)C(c2ccccc2)c2cc(Br)ccc2N1 (stereo not drawn),393,-1.2% (inactive),-15.4% (inactive),83.1,-23.4% (inactive),123,-0.512 (inactive),-6.6e-05 (inactive),0.00427 (inactive),-0.203% (inactive),21.9% (inactive)
Cc1ccc(-n2c(Cc3cccn3C)nnc2SCC(=O)NCc2ccc3c(c2)OCO3)cc1,567,-12.9% (inactive),-10.3% (inactive),103,-53.4% (inactive),82.3,-0.419 (inactive),2.3e-05 (inactive),0.00714 (inactive),18.7% (inactive),26.7% (inactive)
COc1ccc2c(-c3cccnc3)cc(=O)[nH]c2c1,363,4.3% (inactive),-5.5% (inactive),84.5,36.3% (inactive),79.4,-0.39 (inactive),-9.1e-05 (inactive),0.00553 (inactive),13.4% (inactive),26.1% (inactive)
Cc1ccc(NC(=O)CS(=O)CC(=O)NCC2CCCO2)cc1 (stereo not drawn),515,7.1% (inactive),17.5% (inactive),100,-38.7% (inactive),117,-0.309 (inactive),1.2e-05 (inactive),0.00727 (inactive),-20.7% (inactive),-6.01% (inactive)
Cc1noc(NS(=O)(=O)c2ccc(NC(=O)CCC3CCCC3)cc2)c1C,472,2.1% (inactive),-12.2% (inactive),83.5,-147% (inactive),115,-0.557 (inactive),-1.2e-05 (inactive),0.00725 (inactive),19.6% (inactive),11.2% (inactive)
COc1ccc(-c2cc(C(=O)Nc3ccc(C)cc3)no2)cc1,320,-6.5% (inactive),-11.2% (inactive),108,-9.7% (inactive),103,-0.323 (inactive),-8.4e-07 (inactive),0.00844 (inactive),-20.2% (inactive),-32.3% (inactive)
C[C@H](NC(=O)OC(C)(C)C)C(=O)NCC1CCC(C(=O)O)CC1 (stereo partly drawn),376,-1.1% (inactive),4% (inactive),103,-23.6% (inactive),101,-0.536 (inactive),1.9e-05 (inactive),0.00501 (inactive),16.6% (inactive),21.3% (inactive)
Cc1c(=O)n(OCc2ccccn2)c2ccccc2[n+]1[O-],208,-18.3% (inactive),27.8% (inactive),112,14.4% (inactive),89.2,-0.412 (inactive),-1.8e-05 (inactive),0.00625 (inactive),11.7% (inactive),16.8% (inactive)
O=C(O)CCCC(=O)NCCc1ccncc1,425,8.1% (inactive),-3.6% (inactive),112,1.4% (inactive),112,-0.519 (inactive),-7e-06 (inactive),0.00581 (inactive),3.6% (inactive),33.4% (inactive)
CC1(C)Cc2noc(N)c2C(C)(C)N1OC(=O)c1ccccc1,322,2.4% (inactive),1.8% (inactive),99,-48.1% (inactive),126,-0.463 (inactive),1.8e-05 (inactive),0.00527 (inactive),-2.74% (inactive),5.08% (inactive)
Cc1ccc(Cn2ccc(NC(=O)c3noc4c3CCCC4)n2)cc1,246,-0.8% (inactive),-6.8% (inactive),97.7,44.7% (inactive),117,-0.539 (inactive),-3.2e-05 (inactive),0.00747 (inactive),10% (inactive),-98.2% (inactive)
CC(=O)N1CCC2(CC1)CC(=O)c1cc(OCC(=O)NCc3ccco3)ccc1O2,376,6.6% (inactive),-16.2% (inactive),113,-143% (inactive),97.8,-0.253 (inactive),1.5e-05 (inactive),0.00743 (inactive),-7.82% (inactive),2.06% (inactive)
